Drawing on the array DNA melting data of Ke et al. (doi:10.1101/2024.01.08.574731), this text covers Tm and folding enthalpy for 36 sequences.

A short description of data set [1]: melting temperature; fluorescence melt of hairpins on a sequencing array, two-state fit, raised by 9.35 °C to match UV melts. The conditions noted are these: sodium 0.088 M. Put shortly:
(§1)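 Folding enthalpy and melting temperature were estimated with bootstrapped two-state fits and combined across four replicates by inverse-variance weighting, with fitted temperatures raised by 9.35 °C to match UV melts. The data were Cy3 fluorescence of library hairpins, with annealed Cy3 and quencher oligos, on a sequenced MiSeq flow cell in 50 mM Na-HEPES pH 8.0, 25 mM NaCl, imaged in 2.5 °C steps up to 60 °C and normalised to pre-quench Cy3 and control constructs.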

Data set [2] can be described thus: folding enthalpy; higher = less favourable; fluorescence melt of hairpins on a sequencing array, two-state fit. The note with it: sodium 0.088 M. Summed up: as §1

Consider GTCTGCGAAAGCACGAC ((((((....))).))), for which the Tm in data set [1] was 50.2 °C. For the same sequence, the folding enthalpy in data set [2] is -21.5 kcal/mol.
Turning to GTCTGCGAAAGCAGCGAC ((((((....)))..))), the Tm in data set [1] was 60.6 °C. The folding enthalpy in data set [2] is -12.5 kcal/mol.
Turning to GTCTGCGAAAGCATTGAC ((((((....)))..))), in data set [1], the Tm is 40.2 °C. For the same sequence, in data set [2], the folding enthalpy was -14 kcal/mol.
In the case of GTCTGCGGAAACGCAAAC ((.((((....)))).)), the Tm in data set [1] was 38 °C. In addition, the folding enthalpy in data set [2] is -15.2 kcal/mol.
GTCTGCGGAAACGTAGGC (.((.((....)).)).): the Tm in data set [1] stood at 42.4 °C. In data set [2], the folding enthalpy was -26.7 kcal/mol.
For GTCTGGACGAAAGTCGAC (((..(((....)))))) the same measures were 38.4 °C and -17.6 kcal/mol.
On to GTCTGGCGAAAGCCGGAC (((.(((....))).))), for which the Tm in data set [1] was 69 °C. In data set [2], the folding enthalpy was -25.6 kcal/mol.
As to GTCTGGGGAAACCCAAAC ((.((((....)))).)), in data set [1], the Tm is 31.8 °C. The folding enthalpy in data set [2] is -14.3 kcal/mol.
For the sequence GTCTGTCCGAAAGGAGAC (((..(((....)))))), the Tm in data set [1] came out at 31.3 °C. Further, in data set [2], the folding enthalpy was -15.1 kcal/mol.
As for GTCTTCCGAAAGGATGAC (((.(((....))).))), the Tm in data set [1] came to 53.1 °C. For the same sequence, in data set [2], the folding enthalpy was -42.4 kcal/mol.
Turning to GTCTTCGAAAGAAAGAC ((((((....))).))), the Tm in data set [1] is 42.6 °C. In data set [2], the folding enthalpy was -21.8 kcal/mol.
As for GTCTTCGAAAGAACAGAC ((((((....)))..))), the Tm in data set [1] was 28.3 °C. In data set [2], the folding enthalpy was -16.6 kcal/mol.
The like results for GTCTTCGAAAGAAGAC ((((((....)))))) were, in that order, 62.4 °C and -30.3 kcal/mol.
As for GTCTTGGGAAACCAGGAC (((.(((....))).))), in data set [1], the Tm came to 47.2 °C. The folding enthalpy in data set [2] is -30.3 kcal/mol.
For GTCTTGGGAAACTAAGGC (.(((.(....).))).), the Tm in data set [1] was 29 °C. In addition, the folding enthalpy in data set [2] was -19.4 kcal/mol.
On to GTCTTTCCGAAAGGAGAC (((..(((....)))))), for which, in data set [1], the Tm was determined as 29.2 °C. For the same sequence, the folding enthalpy in data set [2] is -10.6 kcal/mol.
In the case of GTCTTTGCGAAAGCAGAC (((..(((....)))))), the Tm in data set [1] amounted to 34.6 °C. The folding enthalpy in data set [2] was -16.3 kcal/mol.
Turning to GTCTTTGGAAACAAAGGC (.(((((....))))).), in data set [1], the Tm worked out at 46.6 °C. The folding enthalpy in data set [2] is -29.3 kcal/mol.
In the case of GTGAAAGAAATTTCAC ((((((....)))))), in data set [1], the Tm came out at 44.3 °C. Moreover, the folding enthalpy in data set [2] was -29.4 kcal/mol.
Take GTGAAAGGAAACTTTTAC ((.((((....)))).)): the Tm in data set [1] was 31.3 °C. Also, in data set [2], the folding enthalpy was -22.9 kcal/mol.
For GTGAACGAAAGTTACAC ((((((....))).))) the same measures were 38.8 °C and -17.7 kcal/mol.
As for GTGAACGAAAGTTATCAC ((((((....)))..))), the Tm in data set [1] came to 31 °C. Besides, in data set [2], the folding enthalpy is -13.2 kcal/mol.
On to GTGAACGAAAGTTCTCAC ((((((....)))..))), for which the Tm in data set [1] was 35 °C. Besides, the folding enthalpy in data set [2] is -14.3 kcal/mol.
On to GTGAACGAAAGTTGCCAC ((((((....)))..))), for which the Tm in data set [1] came out at 25.9 °C. Further, in data set [2], the folding enthalpy is -9.75 kcal/mol.
For GTGAACGCGAAAGCGCAC (((..(((....)))))), in data set [1], the Tm was 42.3 °C. For the same sequence, the folding enthalpy in data set [2] is -14.8 kcal/mol.
For GTGAACGGAAACGTTCGC (.(((((....))))).) the same measures were 56.9 °C and -28.9 kcal/mol.
Regarding GTGAAGGAAACTTCAC ((((((....)))))), the Tm in data set [1] amounted to 54.1 °C. Besides, the folding enthalpy in data set [2] is -32.5 kcal/mol.
For the sequence GTGAATCGAAAGATACAC (((.(((....))).))), the Tm in data set [1] amounted to 46.9 °C. Further, the folding enthalpy in data set [2] was -27.9 kcal/mol.
Turning to GTGAATGGAAACACTCAC ((((.((....)).)))), the Tm in data set [1] came out at 34.4 °C. The folding enthalpy in data set [2] was -24.6 kcal/mol.
GTGAATGGAAACATTCGC (.(((((....))))).): the Tm in data set [1] was found to be 49.9 °C. Moreover, in data set [2], the folding enthalpy was -25.4 kcal/mol.
As to GTGACACGAAAGTGACAC (((.(((....))).))), the Tm in data set [1] was 58.7 °C. The folding enthalpy in data set [2] was -39.7 kcal/mol.
On to GTGACACGAAAGTGCCAC (((.(((....))).))), for which the Tm in data set [1] is 56.3 °C. The folding enthalpy in data set [2] was -40.1 kcal/mol.
For the sequence GTGACAGAAATGTCAC ((((((....)))))), the Tm in data set [1] was 57.6 °C. Also, the folding enthalpy in data set [2] was -35.7 kcal/mol.
GTGACAGGAAACTGTCAC (((((((....))))))): in data set [1], the Tm worked out at 65.2 °C. In addition, the folding enthalpy in data set [2] was -42.1 kcal/mol.
Consider GTGACAGGAAACTGTCGC (.(((((....))))).), for which the Tm in data set [1] was 53.9 °C. In data set [2], the folding enthalpy was -30.2 kcal/mol.
The like results for GTGACAGGAAACTGTTAC ((.((((....)))).)) were, in that order, 45.4 °C and -28.1 kcal/mol.
